Data taken from ChEMBL document CHEMBL1914309, “Binding of isoxazole and pyrazole derivatives of curcumin with the activator binding domain of novel protein kinase C” (Bioorg Med Chem, 2011).
pEC50: −log10 of the molar value.

Tests used:
[1] = Solubility of the compound; type: physicochemical
[2] = Selectivity ratio of EC50 for PKCdelta C1B subdomain to EC50 for PKCtheta C1B subdomain
Procedure, shortened: (§1)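 Ratios of EC50 values, each taken from a modified-Hill fit of intrinsic tryptophan/tyrosine fluorescence quenching (excitation 280 nm, read at 350 nm) of the C1B subdomains in Tris/NaCl/DTT/ZnSO4 buffer, pH 7.2, at 25 °C.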

[3] = target: Protein kinase C delta type (Homo sapiens, UniProt Q05655); experiment: Binding affinity to PKCdelta C1B subdomain after 1 hr by fluorescence quenching analysis
Procedure, shortened: (§2)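 Purified C1B subdomain of PKC delta, epsilon or theta was titrated with ligand in 50 mM Tris, 150 mM NaCl, 2 mM DTT, ZnSO4, pH 7.2, at 25 °C. Intrinsic fluorescence was excited at 280 nm and emission recorded from 300–550 nm. (F0−F)/F at 350 nm was plotted against ligand concentration, and the curve was fitted to a modified Hill equation to give EC50 and Hill coefficient.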

[4] = target: T1, Protein kinase C epsilon type (Homo sapiens, UniProt Q02156); experiment: Binding affinity to PKCepsilon C1B subdomain after 1 hr by fluorescence quenching analysis; procedure, shortened: as §2
T1 sequence (Q02156 whole entry): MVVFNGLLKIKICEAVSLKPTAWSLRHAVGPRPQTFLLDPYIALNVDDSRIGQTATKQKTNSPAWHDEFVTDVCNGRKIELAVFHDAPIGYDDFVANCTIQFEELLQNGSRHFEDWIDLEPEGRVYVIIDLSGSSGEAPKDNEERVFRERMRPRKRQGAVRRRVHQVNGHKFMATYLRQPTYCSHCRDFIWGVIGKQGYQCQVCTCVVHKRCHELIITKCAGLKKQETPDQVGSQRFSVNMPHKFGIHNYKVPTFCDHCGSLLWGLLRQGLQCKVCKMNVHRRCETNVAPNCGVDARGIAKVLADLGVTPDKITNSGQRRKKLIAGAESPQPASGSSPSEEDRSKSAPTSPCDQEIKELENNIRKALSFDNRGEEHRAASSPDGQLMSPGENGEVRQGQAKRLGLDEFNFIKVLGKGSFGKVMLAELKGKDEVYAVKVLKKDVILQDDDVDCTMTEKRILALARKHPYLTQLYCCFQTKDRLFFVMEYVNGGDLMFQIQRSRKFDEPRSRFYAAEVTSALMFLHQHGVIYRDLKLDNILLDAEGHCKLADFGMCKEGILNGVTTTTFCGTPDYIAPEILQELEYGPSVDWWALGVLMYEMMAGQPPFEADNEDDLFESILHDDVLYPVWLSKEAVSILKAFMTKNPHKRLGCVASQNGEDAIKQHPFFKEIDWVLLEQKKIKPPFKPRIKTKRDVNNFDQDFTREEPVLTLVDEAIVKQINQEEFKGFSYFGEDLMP

[5] = Selectivity ratio of EC50 for PKCepsilon C1B subdomain to EC50 for PKCtheta C1B subdomain; procedure, shortened: as §1
[6] = target: Protein kinase C theta type (Homo sapiens, UniProt Q04759); experiment: Binding affinity to PKCtheta C1B subdomain after 1 hr by fluorescence quenching analysis; procedure, shortened: as §2
Protein kinase C theta type, sequence (Q04759 whole entry): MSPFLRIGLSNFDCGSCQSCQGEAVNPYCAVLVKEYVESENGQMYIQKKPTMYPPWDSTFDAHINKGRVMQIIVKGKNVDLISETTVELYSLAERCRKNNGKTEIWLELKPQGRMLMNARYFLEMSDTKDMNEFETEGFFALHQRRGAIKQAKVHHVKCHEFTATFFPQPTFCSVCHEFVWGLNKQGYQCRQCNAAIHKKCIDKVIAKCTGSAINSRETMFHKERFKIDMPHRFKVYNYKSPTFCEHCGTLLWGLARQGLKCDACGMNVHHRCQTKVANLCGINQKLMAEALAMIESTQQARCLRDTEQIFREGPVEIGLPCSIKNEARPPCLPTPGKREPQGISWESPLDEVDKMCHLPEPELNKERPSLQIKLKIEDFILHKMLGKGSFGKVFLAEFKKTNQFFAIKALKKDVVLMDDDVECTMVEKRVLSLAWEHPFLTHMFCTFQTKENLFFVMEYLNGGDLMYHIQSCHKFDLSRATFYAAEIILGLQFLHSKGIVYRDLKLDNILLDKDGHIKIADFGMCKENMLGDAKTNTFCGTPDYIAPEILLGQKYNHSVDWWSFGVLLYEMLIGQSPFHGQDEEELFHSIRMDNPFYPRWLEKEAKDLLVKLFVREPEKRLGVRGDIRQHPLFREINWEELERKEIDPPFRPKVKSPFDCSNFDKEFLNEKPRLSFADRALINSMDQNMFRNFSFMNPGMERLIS

Protein kinase C delta type, sequence (Q05655 whole entry): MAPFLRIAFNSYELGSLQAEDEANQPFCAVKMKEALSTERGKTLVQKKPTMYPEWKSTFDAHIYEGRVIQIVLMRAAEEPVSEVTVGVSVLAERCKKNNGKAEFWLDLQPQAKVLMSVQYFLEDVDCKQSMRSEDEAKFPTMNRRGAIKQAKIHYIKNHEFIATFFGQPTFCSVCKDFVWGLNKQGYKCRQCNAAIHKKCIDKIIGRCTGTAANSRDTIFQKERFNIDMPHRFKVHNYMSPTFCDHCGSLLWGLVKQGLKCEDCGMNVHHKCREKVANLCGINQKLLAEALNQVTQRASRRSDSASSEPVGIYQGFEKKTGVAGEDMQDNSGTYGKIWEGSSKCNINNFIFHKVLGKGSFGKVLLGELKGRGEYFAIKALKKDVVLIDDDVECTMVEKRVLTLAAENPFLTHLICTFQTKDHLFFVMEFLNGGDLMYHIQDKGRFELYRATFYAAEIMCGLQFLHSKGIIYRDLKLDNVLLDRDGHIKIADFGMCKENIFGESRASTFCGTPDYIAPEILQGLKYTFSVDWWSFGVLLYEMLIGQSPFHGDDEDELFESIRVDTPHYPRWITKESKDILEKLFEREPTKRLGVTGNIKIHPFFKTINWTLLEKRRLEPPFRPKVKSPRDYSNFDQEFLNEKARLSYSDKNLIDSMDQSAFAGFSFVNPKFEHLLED

Row | Structure (SMILES) | solubility [1] | Ratio EC50 [2] | pEC50 [3] | pEC50 [4] | Ratio EC50 [5] | pEC50 [6]
1 | CCCCCCCCOc1ccc(/C=C/c2cc(/C=C/c3ccc(OCCCCCCCC)c(OC)c3)on2)cc1OC | Insoluble |  |  |  |  | 
2 | CCCCOc1ccc(/C=C/c2cc(/C=C/c3ccc(OCCCC)c(OC)c3)on2)cc1OC |  |  | 4.60 | 4.63 |  | 5.15

The remaining lines, values ahead:

Row | solubility [1] | Ratio EC50 [2] | pEC50 [3] | pEC50 [4] | Ratio EC50 [5] | pEC50 [6] | Structure (SMILES)
3 |  | 2 | 4.82 | 4.73 | 2 | 5.14 | COc1cc(/C=C/c2cc(/C=C/c3ccc(O)c(OC)c3)[nH]n2)ccc1O [CURCUMIN PYRAZOLE]
4 |  | 3 | 4.94 | 4.93 | 3 | 5.50 | COc1cc(/C=C/c2cc(/C=C/c3ccc(O)c(OC)c3)on2)ccc1O
5 |  |  | 4.66 | 4.79 |  | 4.80 | CCCCOc1ccc(/C=C/c2cc(/C=C/c3ccc(O)c(OC)c3)n[nH]2)cc1OC
